Screens: PubChem, several laboratories
FLuc act counter: affects firefly luciferase, flagging false hits in luciferase stimulation screens. P08659. ATPlite luciferase biochemical, luminescence, 10 min; 0 = ATP-free wells, 1 = DMSO control. activation factor at 10 µM. 200,000 tested, under 10 active. AID 1027;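 active means luciferase activation factor, scaled between plate controls, of at least 2 with compound at 10 µM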
Target sequence (P08659 whole entry, looked up): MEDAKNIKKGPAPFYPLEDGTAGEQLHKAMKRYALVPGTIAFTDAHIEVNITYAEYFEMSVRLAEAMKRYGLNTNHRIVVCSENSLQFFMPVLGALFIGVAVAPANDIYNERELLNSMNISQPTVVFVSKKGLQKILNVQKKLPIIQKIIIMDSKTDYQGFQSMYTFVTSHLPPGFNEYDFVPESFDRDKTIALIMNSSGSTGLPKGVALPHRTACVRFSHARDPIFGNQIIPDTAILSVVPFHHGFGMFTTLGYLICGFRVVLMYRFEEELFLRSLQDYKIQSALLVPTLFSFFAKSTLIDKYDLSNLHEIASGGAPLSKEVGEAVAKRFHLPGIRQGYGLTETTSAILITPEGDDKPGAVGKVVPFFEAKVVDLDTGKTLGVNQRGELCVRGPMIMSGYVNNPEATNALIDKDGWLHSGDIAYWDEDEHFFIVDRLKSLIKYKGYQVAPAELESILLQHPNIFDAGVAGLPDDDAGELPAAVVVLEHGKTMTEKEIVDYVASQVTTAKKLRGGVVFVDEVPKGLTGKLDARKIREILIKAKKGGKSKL
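Assay system – cell-free luciferase reagent · Medium – PBS-based ATP solution · Dosing – test compounds dosed from 2 mM stocks in 100% DMSO · Timing – 10 min, room temperature · Technique – light output (luminescence) · Measure – luminescence gain marking luciferase activators · Controls – No-ATP low control, compound-free enzyme-plus-ATP high control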
APP 5'UTR act: APP 5'UTR luciferase reporter activation; SH-SY5Y APP 5'UTR luciferase reporter, luminescence; zero percent = DMSO vehicle wells; activation, % at 2 µM; 190,000 tested, 1% active; AID 1276;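 active means activation above a set limit, based on mean plus 3 SD of controls, cut at about 140% in these data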
NF-kB neuron act: raises NF-kB expression in human neuronal cells; fold change at 12.5 µM; NF-kB reporter expression; hits give high values; AID 1239; 190,000 tested, 1.6% active; in the data active means fold change above about 3.3
FLuc inh counter: counter-screen for luciferase assay inhibitors: firefly luciferase inhibition; ATPLite firefly luciferase biochemical luminescence, 10 min; inhibition, % at 10 µM; 200,000 tested, 1.5% active;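 active means inhibition above about 50% when tested at 10 µM, limit read from the data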
STAT1 activator: activators of IFN-gamma induced STAT1 signaling. NIH 3T3 STAT1-luciferase reporter, luminescence; 100% = IFN-gamma alone, no compound. activation (% of control), % at 5.5 µM. 200,000 tested, 2.6% active. AID 932;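 active means activation above the screen-wide mean activation plus 3 SD, cut at about 130% in these data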;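 further: raw ratio to IFN-gamma control signal so 100% means no change and 0% no light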
STAT1 activ conf: confirmation of STAT1 signaling activators; shares compounds with STAT1 activator; activation (% of control), % at 5.7 µM; AID 1262; NIH 3T3 STAT1-luciferase reporter, IFN-gamma potentiation, luminescence; 100% = IFN-gamma EC80 alone, no compound; 1,200 tested, 97% active;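 active means activation above a set limit carried over from the earlier primary STAT1 screen, cut at about 140% in these data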;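 further: simple ratio to median IFN-gamma plus DMSO wells so 0% means no light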
NFkB act: activates NF-kappaB, counter-screen to STAT1 activators. activation (% of control), % at 5.7 µM. HEK293T NF-kB luciferase reporter, TNF-alpha stimulated, luminescence; 100% = TNF-alpha with vehicle only. 1,200 tested, 43% active. shares compounds with STAT1 activator;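 active means activation above the mean of solvent-only control wells plus 3 SD, set per campaign, cut at about 130% in these data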;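 further: TNF-alpha given at a submaximal dose yielding about 80% of full reporter signal; values are well signal over median control so 100% means no change and 0% no light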
STAT3 act STAT1c: human STAT3 activation in STAT1 activator counter-screen; shares compounds with STAT1 activator; U3A cells STAT3-luciferase reporter, IL-6, luminescence; cells lack STAT1; 100 = IL-6 alone, no compound effect; activation (% of control), % at 5.7 µM; 1,200 tested, 46% active; AID 1316;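 active means activation above the solvent-only control well mean plus 3 SD, set per plate batch, cut at about 110% in these data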;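 further: 0% = no luminescence and 100% = median IL-6 plus DMSO wells; higher means more STAT3 reporter activation so hits are non-selective activators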
Active calls of the source: *; . = not tested or not shown. This is a sample that favours compounds with a hit; in the whole collection about 4.1% have one here.

SMILES	FLuc act counter	APP 5'UTR act	NF-kB neuron act	FLuc inh counter	STAT1 activator	STAT1 activ conf	NFkB act	STAT3 act STAT1c
CCOc1cnc(-c2c(-c3c(Cl)cccc3Cl)noc2C)o1	1	6.2	1.01	-1.6	92.1	.	.	.
Cc1cc(C)cc(-n2c(C)cc(C(=O)CSc3nnnn3C)c2C)c1	1.1	-1.5	1.18	-5.0	100.3	.	.	.
Cc1c(CC(C)C)nc(N)c(C#N)c1-c1ccccc1	1	10.7	1.23	-3.1	100.4	.	.	.
CS(=O)(=O)C1=NSC2=NC(=O)/C(=C\c3cccn3-c3ccc(Cl)cc3)C(=N)N21	1	-15.8	1.2	1.7	96.2	.	.	.
O=C(Nc1ccc2c(c1)CCC2)c1ccccc1Br	0.7	218.9*	1.15	30.4	154.5*	218.2*	138.1*	112.1*
Cc1ccc(C(=O)n2ncn(C)c2=S)cc1	1	18.7	1.23	-1.5	96.0	.	.	.
Cc1c(-c2nc(N)nc(Nc3ccccc3)n2)oc2ccccc12	1	153.7*	2.96	-3.8	164.4*	210.9*	147.7*	107.0
CCN(CC)S(=O)(=O)c1cccc(NC(=O)Nc2cccc(C(F)(F)F)c2)c1	1	-11.7	0.49	4.8	101.6	.	.	.
Oc1[nH]c2ccccc2c1C=Nc1ccc2c(c1)OCO2	0.6	141.4*	4.88*	35.7	191.7*	263.3*	144.2*	103.2
CCOC(=O)C(=O)c1c(-c2ccccc2)nc2ccccn12	1	-0.2	1.17	-2.5	99.0	.	.	.
Clc1ccc(OCc2nc(-c3ccncc3)no2)c(Br)c1	0.8	250.4*	4.04*	25.0	152.3*	233.3*	140.6*	122.9*
Cc1ccc(-c2cc3nc(C)cc(NCc4ccco4)n3n2)cc1	0.3	136.8*	4.09*	68.4*	150.7*	171.8*	113.8	109.3
CCOc1cccc(/C=C/C(=O)O)c1	1.1	-9.5	.	-6.7	100.5	.	.	.
COc1ccc(-c2csc(N3C(=N)SCC3=O)n2)cc1	0.9	73.8	4.87*	5.8	164.1*	293.9*	104.3	112.1*
N/C(=N\OS(=O)(=O)c1ccc(Cl)cc1)c1ccccn1	1	-5.7	1.3	-4.1	106.8	.	.	.
Cc1cc(=O)[nH]c(SCc2cn3ccccc3n2)n1	0.9	-38.8	1.19	5.0	101.5	.	.	.
CC(=O)c1ccc(NC(=O)c2ccc(C)c(Br)c2)cc1	0.9	203.0*	3.98*	12.3	156.1*	197.6*	139.9*	101.3
O=C(c1cccnc1)N1CCN(S(=O)(=O)c2ccc3ccccc3c2)CC1	1.1	2.9	1.13	-6.4	104.1	.	.	.
Cc1ccc(/C=C2/NC(=O)N(c3ccccc3)C2=O)o1	0.9	31.7	1.91	7.0	116.4	.	.	.
COc1ccc(-c2cc3ncc(-c4ccccc4)c(N)n3n2)cc1	0.2	225.2*	2.66	78.7*	156.4*	197.5*	126.2	100.8
COc1ccc(C2CC(c3ccccc3)=NN2c2ccc(Cl)c(C(=O)O)c2)cc1 (stereo unspecified)	0.9	-14.6	1.13	6.6	113.0	.	.	.
Nc1ccc(Cl)c(-c2nc3ncccc3o2)c1	0.9	7.4	1.73	8.2	103.2	.	.	.
Cc1ccc(-c2nc3cc(NC(=O)C(C)C)ccc3o2)cc1C	0.4	160.5*	0.98	55.9*	194.9*	272.1*	92.6	73.3
CCCNC(=O)c1cc(-c2ccc(OC)cc2)on1	0.6	123.2	6.8*	43.2	152.5*	170.5*	134.2*	102.7
O=C(Nc1cccc(Cl)c1)Nc1nnc(-c2ccncc2)s1	1	-1.1	0.49	-4.4	69.7	.	.	.
SMILES	FLuc act counter	APP 5'UTR act	NF-kB neuron act	FLuc inh counter	STAT1 activator	STAT1 activ conf	NFkB act	STAT3 act STAT1c
O=c1c2ccccc2nc(/C=C/c2ccc([N+](=O)[O-])o2)n1CCCO	1.1	-22.9	1.03	-5.4	151.4*	167.4*	157.1*	105.0
CCOC(=O)c1sc(NC(=O)Nc2ccccc2)cc1C	0.2	173.1*	9.48*	84.0*	189.4*	221.7*	123.3	107.2
CCOc1ccc(NC(=O)Cn2nc(-c3ccccc3Cl)n(CC)c2=S)cc1	1	-1.7	0.97	-0.7	98.2	.	.	.
CCOC(=O)c1sc(NC(=O)c2ccc(C)s2)cc1C	0.4	171.5*	3.02	62.2*	174.7*	193.0*	137.6*	94.5
CC1CCN(C(=O)CSc2nnc(CN3CCOCC3)n2-c2ccccc2)CC1	1	-25.8	1.14	2.6	100.0	.	.	.
Cc1ccc(NC(=O)c2ccn(C)n2)c(Br)c1	0.5	142.0*	6.95*	47.0	154.7*	197.7*	116.0	96.7
Nc1nc(-c2ccccc2)cc(-c2ccccc2O)n1	1	3.7	1.42	-1.3	90.9	.	.	.
CC(C)(C)OC(=O)NCCc1nnc(SCc2ccc(Cl)cc2Cl)o1	1.1	6.6	1.27	-5.3	94.5	.	.	.
O=C1CNC(=S)N1c1nc(-c2ccccc2)cs1	0.9	55.8	1.71	11.9	153.5*	188.2*	130.8	115.1*
NC(=O)c1ccsc1NC(=O)c1coc2ccccc2c1=O	0.3	166.9*	2.16	70.8*	166.1*	217.2*	129.8	112.6*
CCOc1cc(/C=N\NC(=O)Cn2nc([N+](=O)[O-])cc2C)ccc1OCc1cccc2ccccc12	1.1	3.2	0.93	-7.7	89.7	.	.	.
COc1ccc(-n2nnnc2SCC(=O)NCCc2ccccc2)cc1OC	1.1	5.5	0.97	-5.0	97.1	.	.	.
CCCC(=O)Nc1cccc(-c2nc3cc(C)c(C)cc3o2)c1	0.6	134.6	3.05	39.6	176.9*	201.4*	128.4	107.3
Cn1cccc1/C=C1\SC(=O)N(c2ccccc2)C1=O	0.5	117.4	2.83	51.5*	159.4*	190.4*	128.6	101.7
O=C(NC12CC3CC(CC(C3)C1)C2)c1ccc(-c2cccc(Cl)c2)o1	0.8	192.5*	0.82	22.8	164.5*	209.6*	143.0*	127.9*
CC(C)C(=O)N1CCN(c2ccc(NC(=O)c3ccc([N+](=O)[O-])o3)cc2Cl)CC1	1	-96.1	0.15	-4.4	153.4*	105.3	104.9	111.0*
COc1cccc(C2Cc3ccccc3C(=O)O2)c1 (stereo unspecified)	1	-9.6	1.27	-1.6	102.6	.	.	.
COC(=O)c1ccccc1NC(=O)Oc1ccc(F)cc1	1	-5.1	1.14	-3.8	93.2	.	.	.
